Measurements: paper PMC7470514 (RSC Chemical Biology, 2020)
Where “and” joins values, the source holds several entries; their conditions need not be identical. Equal entries are not always repeated. Where no end group is shown, it is not given here.

Experiments:
Assay type in all cases: cell-based
[1] = target: T1, S. pneumoniae ComD1 receptor (Streptococcus pneumoniae serotype 2, UniProt A0A0H2ZM50); test: β-galactosidase reporter assay, competitive inhibition
T1 sequence (A0A0H2ZM50 1-441): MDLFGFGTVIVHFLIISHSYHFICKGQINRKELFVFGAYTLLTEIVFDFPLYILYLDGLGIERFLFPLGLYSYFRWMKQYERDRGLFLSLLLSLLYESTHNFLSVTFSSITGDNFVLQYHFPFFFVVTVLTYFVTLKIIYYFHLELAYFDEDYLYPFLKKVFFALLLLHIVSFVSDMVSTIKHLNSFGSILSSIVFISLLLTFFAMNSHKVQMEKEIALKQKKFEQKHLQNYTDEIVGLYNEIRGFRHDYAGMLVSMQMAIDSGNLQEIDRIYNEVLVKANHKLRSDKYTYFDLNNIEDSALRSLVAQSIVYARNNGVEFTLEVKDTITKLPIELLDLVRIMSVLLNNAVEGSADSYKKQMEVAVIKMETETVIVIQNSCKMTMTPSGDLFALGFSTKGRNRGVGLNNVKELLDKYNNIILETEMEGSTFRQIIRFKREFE
In short: (§1)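 Cultures were prepared as for agonism: overnight THY with chloramphenicol, diluted to early exponential phase. Wells held native CSP at a fully activating level (50 nM CSP1 for D39/ComD1; 250 nM CSP2 for TIGR4/ComD2), with test peptide added from a 1 mM stock in triplicate. Controls were CSP plus DMSO, and DMSO alone. Plates were incubated 30 min at 37 °C, then lysed and read by ONPG. IC50 was taken from concentration series.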

[2] = target: T2, S. pneumoniae ComD2 receptor (Streptococcus pneumoniae serotype 4, UniProt A0A0H2US84); test: as above
T2 sequence (A0A0H2US84 1-441): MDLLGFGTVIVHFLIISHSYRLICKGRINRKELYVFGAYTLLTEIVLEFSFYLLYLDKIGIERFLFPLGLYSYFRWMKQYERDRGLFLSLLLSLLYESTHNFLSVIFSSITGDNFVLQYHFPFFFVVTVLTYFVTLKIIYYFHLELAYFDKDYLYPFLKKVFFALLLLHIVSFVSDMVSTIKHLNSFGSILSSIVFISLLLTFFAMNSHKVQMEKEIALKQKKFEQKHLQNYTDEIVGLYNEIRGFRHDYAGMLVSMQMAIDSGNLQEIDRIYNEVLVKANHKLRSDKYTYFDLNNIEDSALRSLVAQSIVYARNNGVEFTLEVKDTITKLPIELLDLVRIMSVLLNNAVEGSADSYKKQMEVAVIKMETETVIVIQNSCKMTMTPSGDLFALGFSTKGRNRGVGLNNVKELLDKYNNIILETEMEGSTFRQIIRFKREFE
In short: as §1

[3] = target: T2, S. pneumoniae ComD2 receptor; test: β-galactosidase reporter assay, agonism
In short: (§2)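 Reporter strains carry lacZ under the comX promoter. Strains were grown from THY agar (5% horse serum, 4 μg mL−1 chloramphenicol; 8 h, 37 °C, 5% CO2), then overnight (15 h) in THY with chloramphenicol. Cultures were diluted 1:50 (D39) or 1:10 (TIGR4) and grown to OD600 0.30–0.35 or 0.20–0.25.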

[4] = target: T1, S. pneumoniae ComD1 receptor; test: β-galactosidase reporter assay, agonism
In short: as §2

Row | Sequence | IC50 [1] | IC50 [2] | EC50 [3] | EC50 [4]
1 | AIRQTHIFFFNFFKRR [S. mitis-CSP-2-E1AN7II8F] | 0.204 µM | 0.135 µM | – | –
2 | AIRQTHNIFFNFFKRR [S. mitis-CSP-2-E1A] | 0.497 µM | – | – | –
3 | AMRLTHNFFFNFFKRR [S. mitis-CSP-2-E1AI2MQ4LI8F] | 0.317 µM | – | – | –
4 | AMRLTHNIFFNFFKRR [S. mitis-CSP-2-E1AI2MQ4L] | 0.0542 µM | – | – | –
5 | AMRQTHFFFFNFFKRR [S. mitis-CSP-2-E1AI2MN7FI8F] | 0.294 µM | 0.418 µM | – | –
6 | AMRQTHIFFFNFFKRR [S. mitis-CSP-2-E1AI2MN7II8F] | 0.141 µM | 0.0329 µM | – | –
7 | AMRQTHNFFFNFFKRR [S. mitis-CSP-2-E1AI2MI8F] | 0.143 µM | – | – | –
8 | AMRQTHNIFFNFFKRR [S. mitis-CSP-2-E1AI2M] | 0.0854 µM | – | – | –
9 | EIRLTHFFFFNFFKRR [S. mitis-CSP-2-Q4LN7FI8F] | – | – | 0.0872 µM | 0.427 µM
10 | EIRLTHFIFFNFFKRR [S. mitis-CSP-2-Q4LN7F] | – | – | 0.322 µM | 0.371 µM
11 | EIRLTHFIFFNLFKRR [S. mitis-CSP-2-Q4LN7FF12L] | – | – | – | 0.426 µM
12 | EIRLTHIFFFNFFKRR [S. mitis-CSP-2-Q4LN7II8F] | – | – | – | 0.242 µM
13 | EIRLTHIIFFNFFKRR [S. mitis-CSP-2-Q4LN7I] | – | – | 0.315 µM | 0.348 µM
14 | EIRLTHNFFFNFFKRR [S. mitis-CSP-2-Q4LI8F] | – | – | 0.37 µM | 0.28 µM
15 | EIRLTHNIFFFFFKRR [S. mitis-CSP-2-Q4LN11F] | – | – | 0.434 µM | 0.00938 µM
16 | EIRLTHNIFFNFFKRR [S. mitis-CSP-2-Q4L] | – | – | 0.252 µM | 0.0882 µM
17 | EIRLTHNIFFNLFKRR [S. mitis-CSP-2-Q4LF12L] | – | – | 0.202 µM | 0.0687 µM
18 | EIRQTHFFFFNFFKRR [S. mitis-CSP-2-N7FI8F] | – | – | 0.0246 µM | –
19 | EIRQTHFFFFNLFKRR [S. mitis-CSP-2-N7FI8FF12L] | – | – | 0.0676 µM | 0.101 µM
20 | EIRQTHFIFFNFFKRR [S. mitis-CSP-2-N7F] | – | – | 0.471 µM | 0.14 µM
21 | EIRQTHFIFFNLFKRR [S. mitis-CSP-2-N7FF12L] | – | – | 0.533 µM | 0.156 µM
22 | EIRQTHIFFFNFFKRR [S. mitis-CSP-2-N7II8F] | – | – | 0.0228 µM | 0.0872 µM
23 | EIRQTHIFFFNLFKRR [S. mitis-CSP-2-N7II8FF12L] | – | – | – | 0.891 µM
24 | EIRQTHIIFFNFFKRR [S. mitis-CSP-2-N7I] | – | – | 0.211 µM | 0.101 µM
25 | EIRQTHIIFFNLFKRR [S. mitis-CSP-2-N7IF12L] | – | – | 0.321 µM | 0.613 µM

Row | Sequence | IC50 [1] | IC50 [2] | EC50 [3] | EC50 [4]
26 | EIRQTHNFFFFFFKRR [S. mitis-CSP-2-I8FN11F] | – | – | 0.284 µM | 0.0122 µM
27 | EIRQTHNFFFNFFKRR [S. mitis-CSP-2-I8F] | – | – | 0.209 µM | 0.128 µM
28 | EIRQTHNFFFNLFKRR [S. mitis-CSP-2-I8FF12L] | – | – | 0.202 µM | 0.16 µM
29 | EIRQTHNIFFFFFKRR [S. mitis-CSP-2-N11F] | – | – | 0.22 µM | 0.00463 µM
30 | EIRQTHNIFFFLFKRR [S. mitis-CSP-2-N11FF12L] | – | – | 0.127 µM | 0.00497 µM
31 | EIRQTHNIFFNFFKRR [S. mitis-CSP-2] | – | – | 0.635 µM | 0.663 µM
32 | EIRQTHNIFFNLFKRR [S. mitis-CSP-2-F12L] | – | – | 0.813 µM | 0.0543 µM
33 | EMRLTHFIFFNFFKRR [S. mitis-CSP-2-I2MQ4LN7F] | – | – | 0.0756 µM | 0.137 µM
34 | EMRLTHIIFFNFFKRR [S. mitis-CSP-2-I2MQ4LN7I] | – | – | 0.187 µM | 0.155 µM
35 | EMRLTHNFFFNFFKRR [S. mitis-CSP-2-I2MQ4LI8F] | – | – | < 0.1 µM and 0.03 µM | < 0.1 µM and 0.042 µM
36 | EMRLTHNIFFFFFKRR [S. mitis-CSP-2-I2MQ4LN11F] | – | – | 0.188 µM | 0.0148 µM
37 | EMRLTHNIFFNFFKRR [S. mitis-CSP-2-I2MQ4L] | – | – | 0.141 µM | 0.0499 µM
38 | EMRLTHNIFFNLFKRR [S. mitis-CSP-2-I2MQ4LF12L] | – | – | 0.139 µM | 0.0171 µM
39 | EMRQTHFFFFNFFKRR [S. mitis-CSP-2-I2MN7FI8F] | – | – | < 0.1 µM and 0.0135 µM | < 0.1 µM and 0.0636 µM
40 | EMRQTHFIFFNFFKRR [S. mitis-CSP-2-I2MN7F] | – | – | 0.123 µM | 0.131 µM
41 | EMRQTHFIFFNLFKRR [S. mitis-CSP-2-I2MN7FF12L] | – | – | 0.112 µM | 0.0728 µM
42 | EMRQTHIFFFNFFKRR [S. mitis-CSP-2-I2MN7II8F] | – | – | < 0.1 µM and 0.00267 µM | < 0.1 µM and 0.0616 µM
43 | EMRQTHIIFFFFFKRR [S. mitis-CSP-2-I2MN7IN11F] | – | – | – | 0.568 µM
44 | EMRQTHIIFFNFFKRR [S. mitis-CSP-2-I2MN7I] | – | – | 0.0548 µM | 0.448 µM
45 | EMRQTHNFFFFFFKRR [S. mitis-CSP-2-I2MI8FN11F] | – | – | < 0.1 µM and 0.0262 µM | < 0.1 µM and 0.00695 µM
46 | EMRQTHNFFFNFFKRR [S. mitis-CSP-2-I2MI8F] | – | – | 0.0832 µM | 0.151 µM
47 | EMRQTHNIFFFFFKRR [S. mitis-CSP-2-I2MN11F] | – | – | 0.753 µM | 0.0177 µM
48 | EMRQTHNIFFNFFKRR [S. mitis-CSP-2-I2M] | – | – | 0.136 µM | 0.0877 µM
49 | EMRQTHNIFFNLFKRR [S. mitis-CSP-2-I2MF12L] | – | – | 0.146 µM | 0.0258 µM
